Measurements reported in ChEMBL document CHEMBL4261552, “4-Hydroxy-N-[3,5-bis(trifluoromethyl)phenyl]-1,2,5-thiadiazole-3-carboxamide: a novel inhibitor of the canonical NF-κB cascade” (Medchemcomm, 2017).

Key:
[1] = target: Mitogen-activated protein kinase kinase kinase 14 (Homo sapiens, UniProt Q99558); assay: Inhibition of human NIK using AKDVDQGSLCTSFVGTLQY as substrate after 60 mins in presence of ATP by ADP-Glo kinase assay
[2] = target: T1, Inhibitor of nuclear factor kappa-B kinase subunit epsilon (Homo sapiens, UniProt Q14164); assay: Inhibition of human IKKepsilon using ERLLDDRHDSGLDSMKDEE as substrate after 60 mins in presence of ATP by ADP-Glo kinase assay
T1 sequence (Q14164 whole entry): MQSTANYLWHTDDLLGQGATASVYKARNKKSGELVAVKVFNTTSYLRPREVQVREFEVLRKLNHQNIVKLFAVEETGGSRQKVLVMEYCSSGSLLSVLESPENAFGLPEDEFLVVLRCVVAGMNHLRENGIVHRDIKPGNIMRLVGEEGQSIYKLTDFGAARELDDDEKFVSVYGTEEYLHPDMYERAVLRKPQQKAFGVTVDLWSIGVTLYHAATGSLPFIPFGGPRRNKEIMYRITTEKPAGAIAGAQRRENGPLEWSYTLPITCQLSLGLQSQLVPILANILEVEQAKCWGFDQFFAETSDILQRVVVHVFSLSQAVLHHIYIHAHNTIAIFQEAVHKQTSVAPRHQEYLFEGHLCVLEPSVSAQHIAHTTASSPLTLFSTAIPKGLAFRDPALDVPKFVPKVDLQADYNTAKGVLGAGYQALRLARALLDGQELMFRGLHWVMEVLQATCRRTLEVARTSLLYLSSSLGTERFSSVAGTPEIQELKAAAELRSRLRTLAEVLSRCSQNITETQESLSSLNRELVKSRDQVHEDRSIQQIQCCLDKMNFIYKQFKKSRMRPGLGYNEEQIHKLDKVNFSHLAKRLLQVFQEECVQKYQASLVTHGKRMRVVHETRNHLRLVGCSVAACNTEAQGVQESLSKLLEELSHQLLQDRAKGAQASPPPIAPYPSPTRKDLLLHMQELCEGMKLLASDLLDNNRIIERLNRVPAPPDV

[3] = target: T2, Inhibitor of nuclear factor kappa-B kinase subunit epsilon (Homo sapiens) (UniProt Q14164); assay: Inhibition of human IKKepsilon at 100 uM using ERLLDDRHDSGLDSMKDEE as substrate after 60 mins in presence of ATP by ADP-Glo kinase assay relative to control
T2 sequence (whole entry): T1 sequence (Q14164 whole entry)

[4] = tested on: MDA-MB-231; assay: Cytotoxicity against human MDA-MB-231 cells after 72 hrs by CellTox green assay; type: cell-based; conditions: MDA-MB-231, 72 h
How it was run: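 MDA-MB-231 cells (5×10^3/well) exposed to 0.001 - 100 µM compound or DMSO vehicle for 72 h. Membrane-integrity loss read by CellTox green fluorescence. IC50 taken by nonlinear regression; mean ± SD of three independent experiments.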

[5] = tested on: Jurkat; assay: Inhibition of TNFalpha-activated canonical NF-kB signaling pathway in human Jurkat cells assessed as residual activity at 1 uM after 6 hrs by luciferase reporter gene assay relative to control; type: cell-based
How it was run: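 Jurkat cells nucleofected with 3 µg of NF-κB-RE firefly luciferase and TK-Renilla plasmids (10:1), then cultured 24 h at 37 °C. Compound added for a further 6 h, with TNFα in the last 20 min. Firefly luminescence normalized to Renilla and expressed as % of DMSO+TNFα control; mean ± SD of three experiments.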

[6] = target: T3, Inhibitor of nuclear factor kappa-B kinase subunit alpha (Homo sapiens) (UniProt O15111); assay: Inhibition of human IKKalpha at 100 uM using ERLLDDRHDSGLDSMKDEE as substrate after 60 mins in presence of ATP by ADP-Glo kinase assay relative to control
T3 sequence (whole entry): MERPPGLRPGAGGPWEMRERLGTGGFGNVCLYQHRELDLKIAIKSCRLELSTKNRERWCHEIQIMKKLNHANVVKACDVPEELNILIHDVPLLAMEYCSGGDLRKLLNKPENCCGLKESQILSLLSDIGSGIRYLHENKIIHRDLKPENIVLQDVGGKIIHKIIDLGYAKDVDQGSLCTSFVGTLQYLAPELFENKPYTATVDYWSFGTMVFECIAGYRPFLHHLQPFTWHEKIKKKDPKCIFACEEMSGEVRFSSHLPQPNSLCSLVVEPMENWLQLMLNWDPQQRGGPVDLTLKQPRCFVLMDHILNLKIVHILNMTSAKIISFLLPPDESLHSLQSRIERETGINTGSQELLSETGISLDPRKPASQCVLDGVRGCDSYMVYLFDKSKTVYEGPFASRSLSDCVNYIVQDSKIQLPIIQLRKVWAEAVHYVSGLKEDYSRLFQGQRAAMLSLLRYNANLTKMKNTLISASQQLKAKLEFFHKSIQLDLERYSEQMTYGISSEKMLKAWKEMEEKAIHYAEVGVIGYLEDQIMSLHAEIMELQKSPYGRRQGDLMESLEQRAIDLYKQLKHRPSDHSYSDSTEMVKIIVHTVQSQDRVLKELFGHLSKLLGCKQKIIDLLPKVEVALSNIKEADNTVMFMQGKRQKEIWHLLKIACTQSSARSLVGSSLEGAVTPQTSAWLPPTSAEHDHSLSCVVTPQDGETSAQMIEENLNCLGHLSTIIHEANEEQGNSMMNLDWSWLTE

[7] = target: T4, Inhibitor of nuclear factor kappa-B kinase subunit beta (Homo sapiens, UniProt O14920); assay: Inhibition of human IKKbeta using ERLLDDRHDSGLDSMKDEE as substrate after 60 mins in presence of ATP by ADP-Glo kinase assay
T4 sequence (O14920 whole entry): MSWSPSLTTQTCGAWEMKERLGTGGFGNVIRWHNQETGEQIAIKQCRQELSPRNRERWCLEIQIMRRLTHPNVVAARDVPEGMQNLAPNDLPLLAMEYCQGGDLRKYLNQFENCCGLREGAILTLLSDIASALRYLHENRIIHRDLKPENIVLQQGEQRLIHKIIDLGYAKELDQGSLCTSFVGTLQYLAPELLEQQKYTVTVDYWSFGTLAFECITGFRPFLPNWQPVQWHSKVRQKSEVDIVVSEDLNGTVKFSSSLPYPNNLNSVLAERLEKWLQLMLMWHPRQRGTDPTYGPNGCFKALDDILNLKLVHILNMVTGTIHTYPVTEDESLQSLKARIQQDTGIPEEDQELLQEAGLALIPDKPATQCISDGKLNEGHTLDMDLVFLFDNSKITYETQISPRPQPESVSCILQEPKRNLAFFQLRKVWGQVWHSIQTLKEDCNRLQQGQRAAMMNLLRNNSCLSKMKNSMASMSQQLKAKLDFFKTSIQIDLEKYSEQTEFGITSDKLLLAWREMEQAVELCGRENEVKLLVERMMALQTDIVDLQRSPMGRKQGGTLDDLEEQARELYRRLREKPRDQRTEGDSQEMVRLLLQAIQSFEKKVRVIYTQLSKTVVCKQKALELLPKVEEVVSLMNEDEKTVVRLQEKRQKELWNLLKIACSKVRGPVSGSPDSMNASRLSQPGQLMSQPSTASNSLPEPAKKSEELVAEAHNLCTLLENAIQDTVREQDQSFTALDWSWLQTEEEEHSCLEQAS

Mitogen-activated protein kinase kinase kinase 14, sequence (Q99558 whole entry): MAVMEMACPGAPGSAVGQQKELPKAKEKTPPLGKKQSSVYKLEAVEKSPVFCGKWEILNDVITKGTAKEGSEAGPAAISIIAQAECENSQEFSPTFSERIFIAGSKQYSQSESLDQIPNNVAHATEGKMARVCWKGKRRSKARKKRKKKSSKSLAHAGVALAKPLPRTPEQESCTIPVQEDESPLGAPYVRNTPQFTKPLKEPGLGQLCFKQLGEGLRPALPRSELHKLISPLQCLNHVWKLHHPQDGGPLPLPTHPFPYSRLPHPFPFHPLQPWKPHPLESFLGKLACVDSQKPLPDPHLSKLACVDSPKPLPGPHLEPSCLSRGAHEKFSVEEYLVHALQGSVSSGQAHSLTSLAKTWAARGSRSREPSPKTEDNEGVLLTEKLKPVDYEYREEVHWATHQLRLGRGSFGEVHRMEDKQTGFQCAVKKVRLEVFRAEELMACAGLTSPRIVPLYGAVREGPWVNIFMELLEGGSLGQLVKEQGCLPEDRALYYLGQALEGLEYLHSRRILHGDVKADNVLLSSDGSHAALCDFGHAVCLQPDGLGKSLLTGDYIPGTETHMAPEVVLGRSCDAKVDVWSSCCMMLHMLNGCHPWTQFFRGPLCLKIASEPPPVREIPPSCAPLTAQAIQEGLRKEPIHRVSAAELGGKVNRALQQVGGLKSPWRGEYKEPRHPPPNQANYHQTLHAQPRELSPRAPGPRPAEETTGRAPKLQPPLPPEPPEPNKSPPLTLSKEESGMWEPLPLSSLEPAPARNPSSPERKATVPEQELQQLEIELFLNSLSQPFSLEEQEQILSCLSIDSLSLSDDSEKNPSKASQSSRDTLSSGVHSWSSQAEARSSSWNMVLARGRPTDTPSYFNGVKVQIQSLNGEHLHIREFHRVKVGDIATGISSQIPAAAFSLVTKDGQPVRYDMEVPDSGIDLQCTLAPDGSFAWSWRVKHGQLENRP

Row | SMILES | IC50 [1] [µM] | IC50 [2] [µM] | inhibition [3] [%] | IC50 [4] [µM] | Activity [5] [%] | inhibition [6] [%] | IC50 [7] [µM]
1 | O=C(Nc1cc(C(F)(F)F)cc(C(F)(F)F)c1)c1nsnc1O | > 100 | > 100 | 30.2 | 53 | 15.9 | 25.2 | > 100
2 | O=C(Nc1cc(C(F)(F)F)cc(C(F)(F)F)c1)c1cc(Cl)ccc1O [IMD-0354] | > 100 | > 100 | 30.5 | 0.85 | 23.5 | 3.45 | > 100
